Converted amounts (≈) assume the structure as drawn. The source made the active and inactive calls. The rule behind the calls is not given here.
What was measured:
[1] = tested on: Enterococcus faecium; assay: Antibacterial activity against vancomycin-resistant Enterococcus faecium ATCC 700221 incubated for 16 to 18 hrs by broth microdilution method; assay type: functional
[2] = tested on: Staphylococcus epidermidis; assay: Antibacterial activity against methicillin-resistant Staphylococcus epidermidis ATCC 35984 incubated for 16 to 18 hrs by broth microdilution method; assay type: functional
[3] = tested on: Staphylococcus aureus; assay: Antibiofilm activity against methicillin-resistant Staphylococcus aureus isolate 2 assessed as biofilm eradication incubated for 24 hrs by CBD assay; assay type: functional; settings: for MBC: Staphylococcus aureus, isolate 2, 24 h
Summary of the method: (§1)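 Calgary Biofilm Device: pegs inoculated with mid-log culture diluted 1,000-fold in TSB + 0.5% glucose, 24 h 37 °C; washed pegs challenged with 2-fold dilutions 24 h 37 °C; pegs moved to fresh TSBG 24 h; MBEC = lowest concentration leaving no turbidity; 2–6 independent experiments.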

[4] = tested on: Staphylococcus aureus; assay: Antibacterial activity against methicillin-resistant Staphylococcus aureus clinical isolate 2 incubated for 16 hrs by broth microdilution method in presence of Cu2+; assay type: functional; settings: isolate 2, 16 h
[5] = tested on: Staphylococcus aureus; assay: Antibacterial activity against methicillin-resistant Staphylococcus aureus BAA-44 incubated for 16 to 18 hrs by broth microdilution method; assay type: functional
[6] = tested on: Staphylococcus epidermidis; assay: Antibacterial activity against methicillin-resistant Staphylococcus epidermidis ATCC 35984 assessed as biofilm eradication incubated for 24 hrs by CBD assay; assay type: functional; settings: for MBC: Staphylococcus epidermidis, ATCC 35984, 24 h; summary of the method: as §1
[7] = tested on: Staphylococcus aureus; assay: Antibacterial activity against methicillin-resistant Staphylococcus aureus clinical isolate 2 incubated for 16 hrs by broth microdilution method; assay type: functional; settings: isolate 2, 16 h
[8] = tested on: Staphylococcus epidermidis; assay: Antibacterial activity against Staphylococcus epidermidis ATCC 12228 incubated for 16 to 18 hrs by broth microdilution method; assay type: functional
[9] = tested on: HeLa; assay: Cytotoxicity against human HeLa cells after 24 hrs by LDH release assay; assay type: cell-based
Summary of the method: (§2)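 HeLa in DMEM + 10% FBS, 37 °C 5% CO2, at 70–80% confluence treated with 25, 50, 100 µM for 24 h; DMSO vehicle; Triton X-100 2% v/v max-LDH control, medium-only negative; supernatant with LDH reaction mix 30 min room temperature, stopped, absorbance 490 nm.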

[10] = Induction of hemolysis in human RBC at 200 uM incubated for 1 hr; assay type: cell-based, Erythrocyte; settings: red blood cells, read-out: Activity
Summary of the method: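 Human RBCs (EDTA), washed three times in Tris-buffered saline pH 7.2; 2% hRBC with compound at final 200 µM, 1 h 37 °C; supernatant OD405; % hemolysis relative to DMSO (0%) and Triton X (100%).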

[11] = tested on: Staphylococcus aureus; assay: Antibacterial activity against methicillin-resistant Staphylococcus aureus clinical isolate 2 incubated for 16 hrs by broth microdilution method in presence of tiron; assay type: functional; settings: isolate 2, 16 h
[12] = tested on: Staphylococcus aureus; assay: Antibacterial activity against methicillin-resistant Staphylococcus aureus clinical isolate 2 incubated for 16 to 18 hrs by broth microdilution method; assay type: functional
[13] = tested on: Staphylococcus aureus; assay: Antibacterial activity against methicillin-resistant Staphylococcus aureus clinical isolate 2 incubated for 16 hrs by broth microdilution method in presence of MnTBAP; assay type: functional, organism-based
[14] = tested on: Staphylococcus aureus; assay: Antibiofilm activity against methicillin-resistant Staphylococcus aureus BAA-1707 assessed as biofilm eradication incubated for 24 hrs by CBD assay; assay type: functional; settings: for MBC: Staphylococcus aureus, BAA-1707, 24 h; summary of the method: as §1
[15] = Metal chelating activity assessed as soluble Fe2+-compound complex formation by UV-vis spectroscopic analysis; assay type: physicochemical
Summary of the method: (§3)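 UV-vis monitoring after adding 0.5 equivalents CuSO4 or ammonium iron(II) sulfate to stirred 10 mM ligand in DMSO; Cu stoichiometry from free ligand remaining after 2 h room-temperature stirring with varying CuSO4 in methanol, filtered, redissolved in DMSO, A440 against calibration curve.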

[16] = tested on: Staphylococcus aureus; assay: Antibiofilm activity against methicillin-resistant Staphylococcus aureus BAA-44 assessed as biofilm eradication incubated for 24 hrs by CBD assay; assay type: functional; summary of the method: as §1
[17] = tested on: Staphylococcus aureus; assay: Antibacterial activity against methicillin-resistant Staphylococcus aureus clinical isolate 2 incubated for 16 hrs by broth microdilution method in presence of ascorbic acid; assay type: functional, organism-based
[18] = tested on: Staphylococcus aureus; assay: Antibacterial activity against methicillin-resistant Staphylococcus aureus clinical isolate 2 incubated for 16 hrs by broth microdilution method in presence of Fe2+; assay type: functional; settings: isolate 2, 16 h
[19] = tested on: Staphylococcus epidermidis; assay: Antibacterial activity against Staphylococcus epidermidis ATCC 12228 incubated for 16 to 20 hrs by broth microdilution method; assay type: functional
[20] = tested on: Mycobacterium tuberculosis; assay: Antibacterial activity against Mycobacterium tuberculosis H37Ra ATCC 25177 after 7 days by two-fold serial dilution method; assay type: functional; settings: H37Ra ATCC 25177, 168 h
[21] = tested on: Staphylococcus aureus; assay: Antibacterial activity against methicillin-resistant Staphylococcus aureus clinical isolate 2 incubated for 16 hrs by broth microdilution method in presence of thiourea; assay type: functional, organism-based
[22] = Metal chelating activity assessed as insoluble Cu2+-compound complex formation by UV-vis spectroscopic analysis; assay type: physicochemical; summary of the method: as §3
[23] = tested on: Staphylococcus aureus; assay: Antibacterial activity against Staphylococcus aureus ATCC 25923 incubated for 16 to 20 hrs by broth microdilution method; assay type: functional
[24] = tested on: Staphylococcus aureus; assay: Antibacterial activity against methicillin-resistant Staphylococcus aureus BAA-1707 incubated for 16 to 18 hrs by broth microdilution method; assay type: functional
[25] = tested on: Staphylococcus epidermidis; assay: Antibiofilm activity against methicillin-resistant Staphylococcus epidermidis ATCC 35984 assessed as biofilm eradication at 0.1 to 10 uM incubated for 24 hrs by live/dead staining-based fluorescence microscopic analysis; assay type: functional, organism-based
Summary of the method: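 MRSE 35984 mid-log culture diluted 1:1,000, biofilm grown 24 h at 37 °C on glass dish, saline wash, treated in fresh media 0.1, 1, 10 µM for 24 h at 37 °C; DMSO negative control; Live/Dead stain 15 min dark, paraformaldehyde fixed, fluorescence microscopy.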

[26] = tested on: Staphylococcus epidermidis; assay: Antibiofilm activity against methicillin-resistant Staphylococcus epidermidis ATCC 35984 assessed as reduction in persister cells level within biofilms MBEC incubated for 24 hrs by CBD assay; assay type: functional; design: scale not given: the % may be the effect or the level left
Summary of the method: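 After CBD challenge and recovery, pegs sonicated 30 min in PBS and plated to count viable biofilm cells (CFU/mL) at and below MBEC.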

[27] = tested on: HeLa; assay: Cytotoxicity against human HeLa cells assessed as induction of cell death at 100 uM after 24 hrs by LDH release assay; assay type: cell-based; summary of the method: as §2
[28] = tested on: HeLa; assay: Cytotoxicity against human HeLa cells assessed as cell death at 50 uM after 24 hrs by LDH release assay; assay type: cell-based; summary of the method: as §2
[29] = Aqueous solubility of compound in media after 16 hrs; assay type: physicochemical
[30] = tested on: Enterococcus faecium; assay: Antibiofilm activity against […]-resistant Enterococcus faecium ATCC 700221 assessed as biofilm eradication incubated for 24 hrs by CBD assay; assay type: functional; settings: for MBC: Enterococcus faecium, ATCC 700221, 24 h; summary of the method: as §1
[31] = tested on: Staphylococcus aureus; assay: Ratio of MBEC to MBC for methicillin-resistant Staphylococcus aureus clinical isolate 2 biofilm eradication; assay type: functional
Summary of the method: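 From the same CBD challenge plate, MBC taken by subculturing 20 µL into 180 µL TSBG overnight at 37 °C (no turbidity); MBEC from recovered pegs in fresh TSBG 24 h; ratio MBEC:MBC against MRSA-2.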

Row | Structure (SMILES) | MIC [1] [µM] | MIC [2] [µM] | MBEC [3] [µM] | MBC [3] [µM] | MIC [4] [µM] | MIC [5] [µM] | MBEC [6] [µM] | MBC [6] [µM] | MIC [7] [µM] | MIC [8] [µM] | IC50 [9] [µM] | hemolysis at 1 h, 200 µM [10] [%] | MIC [12] [µM] | MIC [20] [µM] | MIC [24] [µM] | MBEC [30] [µM] | MBC [30] [µM] | further results
1 | Oc1c(Cl)cc(Br)c2nc3cc(Br)c(Br)cc3nc12 | 0.39 (≈ 0.182 µg/mL) | 0.3 (≈ 0.14 µg/mL) | 25 | 25 (≈ 11.7 µg/mL) | > 100 | 25 (≈ 11.7 µg/mL) | 3.13 | 1.56 (≈ 0.729 µg/mL) | 3.13 (≈ 1.46 µg/mL) | 0.08 (≈ 0.0374 µg/mL) | > 100 | 2.1 | 12.5 (≈ 5.84 µg/mL) |  |  |  |  | MIC [11]: 0.2 µM
2 | Oc1c(Br)cc(Br)c2nc3ccccc3nc12 | 6.25 (≈ 2.21 µg/mL) |  | 93.8 | 15.6 (≈ 5.52 µg/mL) | 75 |  | 250 | 23.5 (≈ 8.32 µg/mL) |  |  | > 100 | ≤ 1 |  | 25 (≈ 8.85 µg/mL) |  |  |  | Activity [13]: Active; MBEC [14]: 375 µM; MBC [14]: 62.5 µM (≈ 22.1 µg/mL); Activity [15]: Active; MBEC [16]: 188 µM; MBC ([16]; Staphylococcus aureus, BAA-44, 24 h): 62.5 µM (≈ 22.1 µg/mL); Activity [17]: Active; MIC [18]: 3.13 µM; MIC [19]: 0.27 µg/mL (≈ 0.763 µM); Activity [21]: Active; Activity [22]: Active; MIC [23]: 0.78 µM (≈ 0.276 µg/mL)
3 | Oc1c(Br)cc(I)c2nc3cc(Cl)c(Cl)cc3nc12 | 0.1 (≈ 0.047 µg/mL) | 3.13 (≈ 1.47 µg/mL) | 9.38 | 3.13 (≈ 1.47 µg/mL) | 100 | 3.13 (≈ 1.47 µg/mL) | 2.35 | 1.56 (≈ 0.733 µg/mL) | 6.25 (≈ 2.94 µg/mL) | 0.1 (≈ 0.047 µg/mL) | > 50 | 2.7 | 3.13 (≈ 1.47 µg/mL) | 12.5 (≈ 5.87 µg/mL) | 0.3 (≈ 0.141 µg/mL) | 0.2 | 0.2 (≈ 0.094 µg/mL) | Activity [25]: Active; Activity [26]: >99.99%; Activity [27]: 70%; Activity [28]: Non-toxic; solubility at 16 h [29]: 200 µM (≈ 94 µg/mL)
4 | Oc1ccc(Br)c2nc3cc(Br)c(Br)cc3nc12 | 6.25 (≈ 2.71 µg/mL) | 3.13 (≈ 1.35 µg/mL) | >200 | > 200 | > 100 | 1.56 (≈ 0.675 µg/mL) | >200 | > 200 | 12.5 (≈ 5.41 µg/mL) |  |  | ≤ 1 | 1.56 (≈ 0.675 µg/mL) |  | 0.56 (≈ 0.242 µg/mL) | >200 | > 200 | MIC [18]: 25 µM; MIC [11]: 0.1 µM
5 | Oc1c(Br)cc(Br)c2nc3cc(Cl)c(Cl)cc3nc12 | 0.39 (≈ 0.165 µg/mL) | 0.3 (≈ 0.127 µg/mL) |  |  |  | 50 (≈ 21.1 µg/mL) |  |  |  | 0.08 (≈ 0.0338 µg/mL) | > 100 | ≤ 1 |  | 6.25 (≈ 2.64 µg/mL) | 25 (≈ 10.6 µg/mL) | 0.39 | 0.39 (≈ 0.165 µg/mL) | MBEC [14]: 12.5 µM; MBC [14]: 6.25 µM (≈ 2.64 µg/mL); Activity [26]: >99.99%
6 | C[C@H]1c2cccc(O)c2C(=O)C2=C(O)[C@]3(O)C(=O)C(C(N)=O)=C(O)[C@@H](N(C)C)[C@@H]3[C@@H](O)[C@@H]21.O [DOXYCYCLINE] |  |  | 46.9 | 2 |  |  |  |  |  |  |  |  |  |  |  |  |  | Ratio [31]: >23
7 | Oc1c(Br)ccc2nc3ccccc3nc12 |  |  |  |  |  |  |  |  |  |  |  |  |  |  |  |  |  | MIC [19]: 1.7 µg/mL (≈ 6.18 µM); MIC [23]: 6.25 µM (≈ 1.72 µg/mL)

Source: ChEMBL document CHEMBL3813699, “Structure-Activity Relationships of a Diverse Class of Halogenated Phenazines That Targets Persistent, Antibiotic-Tolerant Bacterial Biofilms and Mycobacterium tuberculosis” (J Med Chem, 2016)
